In article PMC3687671 (British Journal of Pharmacology, 2013):
Entries after “also recorded” stand apart in the source; their conditions may differ. Where two headings read alike, the source gives them in different places. Values belong to the compound of their own block, whether it stands above or below them.

What was measured:
[1] = test system: rat aortic rings; assay: Isolated rat aortic ring assay; details: cumulative concentration-response
How it was run: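 Thoracic aortic rings (2–3 mm) from Sprague–Dawley rats (~300 g) were held in oxygenated Krebs–Henseleit at 37°C under 1 g resting tension, with isometric force recorded. Test compound was added 20 min before 1 μM phenylephrine. At the contraction plateau, cumulative L-cys concentration–response curves were run. At least four rings, each from a different rat; mean ± SEM.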

[2] = target: human CSE (Homo sapiens, UniProt P32929); assay: H2S production by purified recombinant GST-CSE; assay type: biochemical; details: for IC50: 10 μM PLP, 1 mM L-cys, inhibitor added 15 min before L-cys, 60 min, 37°C
How it was run: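 Human CSE was made as a GST fusion in E. coli BL21(DE3) Codon Plus (0.1 mM IPTG, overnight at 18°C) and GSH-affinity purified. Each 100 μL reaction held 5 μg enzyme, 0.01 mM PLP, 1 mM L-cys and 50 mM sodium phosphate pH 8.2. Test compound was preincubated 15 min before L-cys, then 60 min at 37°C. ZnAc then TCA; methylene blue absorbance at 655 nm read against H2S calibration; n = 9.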

[3] = target: T1, human CBS (Homo sapiens, UniProt P35520); assay: H2S production by purified recombinant GST-CBS; assay type: biochemical
T1 sequence (P35520 1-551): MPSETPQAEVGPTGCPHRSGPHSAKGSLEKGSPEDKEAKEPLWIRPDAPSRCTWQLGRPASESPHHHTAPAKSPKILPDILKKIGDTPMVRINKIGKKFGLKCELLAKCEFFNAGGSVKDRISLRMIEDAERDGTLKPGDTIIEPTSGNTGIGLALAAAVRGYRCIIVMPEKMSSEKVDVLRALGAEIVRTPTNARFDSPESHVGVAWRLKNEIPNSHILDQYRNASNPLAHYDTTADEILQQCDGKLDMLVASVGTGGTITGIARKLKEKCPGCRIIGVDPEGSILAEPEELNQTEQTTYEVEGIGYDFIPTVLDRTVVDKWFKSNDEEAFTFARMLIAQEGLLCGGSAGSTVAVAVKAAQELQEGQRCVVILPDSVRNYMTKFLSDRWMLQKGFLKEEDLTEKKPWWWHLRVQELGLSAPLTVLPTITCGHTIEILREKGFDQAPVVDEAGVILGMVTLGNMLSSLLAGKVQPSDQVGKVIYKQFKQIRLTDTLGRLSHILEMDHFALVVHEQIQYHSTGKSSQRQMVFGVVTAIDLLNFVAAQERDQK
How it was run: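 Human CBS was expressed as an N-terminal GST fusion in E. coli BL21(DE3) Codon Plus (0.3 mM δ-ALA, 0.1 mM IPTG, overnight at 30°C) and purified by GSH affinity. Each 100 μL reaction held 5 μg enzyme, 0.01 mM PLP, 1 mM L-cys, 1 mM homocysteine and 50 mM sodium phosphate pH 8.2. Test compound went in 15 min before substrate, then 60 min at 37°C. Stopped with ZnAc/TCA; methylene blue A655 against H2S standard curve; n = 9.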

Sequence of human CSE (P32929 whole entry, the tested form may be a part): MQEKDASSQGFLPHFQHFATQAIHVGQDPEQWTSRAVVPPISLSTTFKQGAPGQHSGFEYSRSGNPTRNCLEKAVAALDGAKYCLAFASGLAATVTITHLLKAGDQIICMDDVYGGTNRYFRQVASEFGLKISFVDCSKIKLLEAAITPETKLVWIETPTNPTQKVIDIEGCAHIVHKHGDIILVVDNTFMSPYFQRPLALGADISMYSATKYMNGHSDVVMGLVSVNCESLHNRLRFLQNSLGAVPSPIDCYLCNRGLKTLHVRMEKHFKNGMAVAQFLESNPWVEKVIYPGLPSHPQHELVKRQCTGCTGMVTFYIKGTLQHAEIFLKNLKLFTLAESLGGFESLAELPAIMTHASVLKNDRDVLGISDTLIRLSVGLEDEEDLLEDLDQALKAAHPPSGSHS

CSE H2S production (% of control) ([2]; 0.1 mM compound): 86.7 ± 17.8 % of control | CSE H2S production (% of control) ([2]; 1 mM compound): 76.7 ± 11.3 % of control | CBS H2S production (% of control) ([3]; 0.1 mM compound): 88.4 ± 7.4 % of control | CBS H2S production (% of control) ([3]; 1 mM compound): 93.8 ± 9.9 % of control
Compound: C#CCOc1ccc(N)cc1C(=O)NCCCC [Parsalmide]
Effect on CSE activity ([2]; 0.1 and 1 mM (Table 2)): failed to significantly reduce CSE or CBS activity | Effect on CBS activity ([3]; 0.1 and 1 mM (Table 2)): failed to significantly reduce CSE or CBS activity

IC50 ([2]; read-out: CSE, IC50, 5 μg CSE): 289 ± 7 µM | Potency on CBS relative to HA [3]: fourfold | Selectivity for CBS (fold lower IC50 for CBS versus CSE) ([3]; IC50 CSE / IC50 CBS): fourfold
Compound: N[C@H](C(=O)O)C(F)(F)F [Trifluoroalanine, trifluoroalanine]

CSE H2S production (% of control) ([2]; 0.1 mM compound): 93.3 ± 23.0 % of control | Effect on CSE activity ([2]; 1 mM): showed a tendency to reduce CSE activity | CBS H2S production (% of control) ([3]; 0.1 mM compound): 86.4 ± 9.4 % of control | CBS H2S production (% of control) ([3]; 1 mM compound): 88.4 ± 2.1 % of control
Compound: NNC(=O)c1ccncc1 [Isoniazid, isoniazid]

CSE H2S production (% of control) ([2]; 0.1 mM compound): 96.7 ± 7.1 % of control | CSE H2S production (% of control) ([2]; 1 mM compound): 81.7 ± 12.5 % of control | CBS H2S production (% of control) ([3]; 0.1 mM compound): 74.0 ± 12.8 % of control | CBS H2S production (% of control) ([3]; 1 mM compound): 90.1 ± 14.3 % of control
Compound: C#CCN(C)Cc1ccccc1 [Pargyline, pargyline]
Effect on CSE activity ([2]; 0.1 and 1 mM (Table 2)): failed to significantly reduce CSE or CBS activity | Effect on CBS activity ([3]; 0.1 and 1 mM (Table 2)): failed to significantly reduce CSE or CBS activity

Second part, the compound before the results:

Compound: N[C@@H](CS)C(=O)O [L-cys, L-cysteine]
Relaxation of phenylephrine-contracted aortic rings [1]: led to a concentration-dependent relaxation

Compound: NCCO/C=C/[C@H](N)C(=O)O [AVG, aminoethoxyvinylglycine]
IC50 ([2]; CSE, IC50, 5 μg CSE): 1 ± 0.1 µM | Effect on CBS activity ([3]; up to 1 mM): Neither PAG nor AVG had any effect on CBS activity; also recorded: failed to reduce CBS activity

Compound: C[Se]C[C@H](N)C(=O)O [Methylseleno-cysteine, methylselenocysteine]
CSE H2S production (% of control) ([2]; 0.1 mM compound): 85.5 ± 4.4 % of control | CSE H2S production (% of control) ([2]; 1 mM compound): 79.7 ± 4.3 % of control | Effect on CSE activity ([2]; 0.1 and 1 mM (Table 2)): did not inhibit the activity of neither CBS nor CSE | CBS H2S production (% of control) ([3]; 0.1 mM compound): 95.5 ± 2.1 % of control | CBS H2S production (% of control) ([3]; 1 mM compound): 79.2 ± 5.1 % of control | Effect on CBS activity ([3]; 0.1 and 1 mM (Table 2)): did not inhibit the activity of neither CBS nor CSE

Compound: N[C@H](CS)C(=O)O [D-cysteine]
Relaxation of phenylephrine-contracted aortic rings [1]: but not D-cysteine, led to a concentration-dependent relaxation

Compound: NO [HA, hydroxylamine]
Inhibition of CSE activity ([2]; 5 μM): approximately 60% | Inhibition of CSE activity ([2]; 50 μM): abolished CSE activity | Selectivity towards CSE versus CBS ([2]; IC50 CBS / IC50 CSE): 60 fold | IC50 ([2]; read-out: CSE, IC50, 5 μg CSE): 4.83 ± 0.31 µM | Inhibition of CBS ([3]; 100 μM): approximately 30%

Compound: N[C@@H]1CON=C1O [D-Cycloserine, D-cycloserine]
CSE H2S production (% of control) ([2]; 0.1 mM compound): 83.3 ± 19.2 % of control | Effect on CSE activity ([2]; 1 mM): showed a tendency to reduce CSE activity | CSE H2S production (% of control) ([2]; 1 mM compound): 73.3 ± 18.6 % of control | CBS H2S production (% of control) ([3]; 0.1 mM compound): 94.2 ± 20.5 % of control | CBS H2S production (% of control) ([3]; 1 mM compound): 80.6 ± 21.0 % of control

Compound: CCN(CC)/[N+]([O-])=N/O.CCNCC [DEA/NO, diethylamine NONOate]
Inhibition of CSE activity ([2]; 5 μM): did not inhibit CSE activity | Maximal inhibition of CSE activity ([2]; 250 μM): 75% | Effect on CSE activity ([2]; NO donor, concentration-response): concentration dependently attenuated CSE activity | Effect on CBS activity ([3]; NO donor, up to 250 μM): did not affect CBS activity; also recorded: CBS was resistant
